Laboratory results as given in ChEMBL document CHEMBL4613249, “Serendipitous Discovery of Leucine and Methionine Depletion Agents during the Search for Polyamine Transport Inhibitors” (J Med Chem, 2020).
The source made the active and inactive calls. The calls are words filed in the database; no cut-off is given here.

How the values were obtained:
L3.6pl [1] = assay: Potentiation of 2 uM N-(anthracenylmethyl) homospermidine-induced toxicity in human L3.6PL cells assessed as increase in Ant-44-induced reduction in cell growth measured after 72 hrs in presence of amine oxidase suppressor aminoguanidine by MTS assay; format: functional, cell-based
Summary of the method: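 L3.6pl cells (500 cells/well) were pretreated 24 h with 250 μM aminoguanidine in PBS, then given Ant-44 (2 μM) with increasing compound for 72 h at 37°C. MTS growth was read, with EC50 relative to the Ant-44-only control.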

L3.6pl [2] = assay: Effect on polyamine level in human L3.6PL cells assessed as spermidine level per mg protein in supernatant at 2 uM measured after 72 hrs in presence of amine oxidase suppressor aminoguanidine by LCMS analysis (reference value: 339 pmol/mg); format: functional
L3.6pl [3] = assay: Effect on polyamine level in human L3.6PL cells assessed as spermine level per mg protein in supernatant at 5 uM measured after 72 hrs in presence of amine oxidase suppressor aminoguanidine by LCMS analysis (reference value: 6152 +/- 5596 pmol/mg); format: functional
L3.6pl [4] = assay: Effect on polyamine level in human L3.6PL cells assessed as acetyl spermine level per mg protein in supernatant at 5 uM measured after 72 hrs in presence of amine oxidase suppressor aminoguanidine by LCMS analysis (reference value: 77 +/- 43 pmol/mg); format: functional
L3.6pl [5] = assay: Effect on polyamine level in human L3.6PL cells assessed as agmatine level per mg protein in supernatant at 5 uM measured after 72 hrs in presence of amine oxidase suppressor aminoguanidine by LCMS analysis (reference value: 101 pmol/mg); format: functional
L3.6pl [6] = assay: Effect on polyamine level in human L3.6PL cells assessed as arginine level per mg protein in supernatant at 2 uM measured after 72 hrs in presence of amine oxidase suppressor aminoguanidine by LCMS analysis (reference value: 22121 +/- 10585 pmol/mg); format: functional
L3.6pl [7] = assay: Effect on polyamine level in human L3.6PL cells assessed as arginine level per mg protein in supernatant at 5 uM measured after 72 hrs in presence of amine oxidase suppressor aminoguanidine by LCMS analysis (reference value: 22121 +/- 10585 pmol/mg); format: functional
L3.6pl [8] = assay: Effect on polyamine level in human L3.6PL cells assessed as leucine level per mg protein in supernatant at 2 uM measured after 72 hrs in presence of amine oxidase suppressor aminoguanidine by LCMS analysis (reference value: 18009 +/- 9061 pmol/mg); format: functional
L3.6pl [9] = assay: Effect on polyamine level in human L3.6PL cells assessed as leucine level per mg protein in supernatant at 5 uM measured after 72 hrs in presence of amine oxidase suppressor aminoguanidine by LCMS analysis (reference value: 18009 +/- 9061 pmol/mg); format: functional
L3.6pl [10] = assay: Effect on polyamine level in human L3.6PL cells assessed as decrease in intracellular spermidine level at 7 uM measured after 72 hrs in presence of amine oxidase suppressor aminoguanidine […] relative to control; format: functional; set-up: scale not given: the % may be the effect or the level left
L3.6pl [11] = assay: Effect on polyamine level in human L3.6PL cells assessed as intracellular putrescine level at 7 uM measured after 72 hrs in presence of amine oxidase suppressor aminoguanidine by LCMS analysis relative to control; format: functional; conditions: in the assay text read “by N-dansylation and HPLC analysis” for “by LCMS analysis”
Summary of the method: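 L3.6pl cells, 50,000 cells/mL in 10 mL per Petri dish with 1 mM aminoguanidine, plated overnight. Dosed with compound at 2, 5 or 7 μM from PBS stocks, then 72 h at 37°C. Intracellular polyamines measured by N-dansylation and HPLC, in duplicate, as nmol/mg protein against a parallel untreated control.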

[12] = biological target: Large neutral amino acids transporter small subunit 1 (Homo sapiens) (UniProt Q01650); assay: Inhibition of LAT1-mediated amino acid transport in human L3.6PL cells assessed as reduction in intracellular leucine level measured after 72 hrs by LCMS analysis; format: cell-based
Summary of the method: (§1)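 L3.6pl cells (50,000 cells/mL, 10 mL, 1 mM aminoguanidine) were seeded in poly-lysine-treated 9 cm dishes and incubated overnight at 37°C. They were then dosed with compound at 2, 5 or 7 μM from PBS stocks (2, 5, 7 mM) and incubated 72 h. Runs were done in triplicate, with amino acid levels per mg protein.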

[13] = biological target: Large neutral amino acids transporter small subunit 1 (Homo sapiens) (UniProt Q01650); assay: Inhibition of LAT1-mediated amino acid transport in human L3.6PL cells assessed as reduction in intracellular methionine level measured after 72 hrs by LCMS analysis; format: cell-based; summary of the method: as §1
[14] = biological target: Large neutral amino acids transporter small subunit 1 (Homo sapiens) (UniProt Q01650); assay: Inhibition of LAT1-mediated [3H]-leucine uptake in human L3.6PL cells measured after 2 mins by scintillation counting analysis; format: cell-based
[15] = biological target: Large neutral amino acids transporter small subunit 1 (Homo sapiens) (UniProt Q01650); assay: Inhibition of LAT1-mediated [3H]-leucine uptake in human L3.6PL cells at 2 to 20 uM and 37 degree C measured after 2 mins by scintillation counter method; format: cell-based
[16] = Selectivity index, ratio of IC50 for cytotoxicity against CHOK1 cells assessed as reduction in cell viability after 48 hrs by MTS assay to IC50 for […] human L3.6PL cells assessed as reduction in cell viability after 48 hrs by MTS assay
Summary of the method: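 The ratio is of 48 h IC50 values from MTS growth assays. CHO K1/CHO-MG cells were plated at 1000 cells/well and L3.6pl at 500 cells/well, drug in PBS was added after overnight incubation, and absorbance was read at 490 nm. IC50 is 50% growth versus untreated control; runs were done twice in triplicate.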

[17] = biological target: Large neutral amino acids transporter small subunit 1 (Homo sapiens) (UniProt Q01650); assay: Induction of LAT1-mediated polyamine efflux in aminoguanidine pretreated human L3.6PL cells assessed as reduction in cell viability at 5 uM measured after 72 hrs in presence of spermine by MTS assay; format: cell-based
Summary of the method: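 L3.6pl cells pre-incubated 24 h with 250 μM aminoguanidine. Then given increasing compound plus putrescine, spermidine or spermine, each fixed at 1 or 5 μM, for 72 h at 37°C. Growth by MTS relative to untreated control.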

CHO-K1 [18] = assay: Induction of polyamine efflux in aminoguanidine pretreated CHOK1 cells assessed as reduction in cell viability measured after 72 hrs in presence of putrescine by MTS assay; format: ADME, cell-based, Cricetulus griseus; conditions: chinese hamster, cho-k1, 72 h
CHO-K1 [19] = assay: Induction of polyamine efflux in aminoguanidine pretreated CHOK1 cells assessed as reduction in cell viability measured after 72 hrs in presence of spermine by MTS assay; format: ADME, cell-based, Cricetulus griseus; conditions: chinese hamster, cho-k1, 72 h
L3.6pl [20] = assay: Induction of polyamine import in human L3.6PL cells assessed as increase in intracellular Ant-44 uptake by measuring Ant-44 level per protein at 1 measured up to 72 hrs in presence of amine oxidase suppressor aminoguanidine by LCMS analysis (reference value: 2.15 +/- 0.1 nmol/mg); format: functional
L3.6pl [21] = assay: Effect on polyamine level in human L3.6PL cells assessed as decrease in intracellular putrescine level at 1 uM measured after 72 hrs in presence of amine oxidase suppressor aminoguanidine and Ant-44 by LCMS analysis; format: functional, cell-based
Summary of the method: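 L3.6pl cells dosed with Ant-44 fixed at 2 μM plus increasing compound for 72 h at 37°C. Intracellular polyamines and Ant-44 given as nmol/mg protein, in duplicate, with a parallel untreated control.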

[22] = biological target: Large neutral amino acids transporter small subunit 1 (Homo sapiens) (UniProt Q01650); assay: Induction of LAT1-mediated polyamine efflux in human L3.6PL cells assessed as increase in [3H]leucine efflux at 60 uM measured after 30 mins at 37 degC in presence of LAT1 inhibitor JPH-203 by scintillation counting method; format: cell-based

Large neutral amino acids transporter small subunit 1 (Homo sapiens), sequence (Q01650 whole entry): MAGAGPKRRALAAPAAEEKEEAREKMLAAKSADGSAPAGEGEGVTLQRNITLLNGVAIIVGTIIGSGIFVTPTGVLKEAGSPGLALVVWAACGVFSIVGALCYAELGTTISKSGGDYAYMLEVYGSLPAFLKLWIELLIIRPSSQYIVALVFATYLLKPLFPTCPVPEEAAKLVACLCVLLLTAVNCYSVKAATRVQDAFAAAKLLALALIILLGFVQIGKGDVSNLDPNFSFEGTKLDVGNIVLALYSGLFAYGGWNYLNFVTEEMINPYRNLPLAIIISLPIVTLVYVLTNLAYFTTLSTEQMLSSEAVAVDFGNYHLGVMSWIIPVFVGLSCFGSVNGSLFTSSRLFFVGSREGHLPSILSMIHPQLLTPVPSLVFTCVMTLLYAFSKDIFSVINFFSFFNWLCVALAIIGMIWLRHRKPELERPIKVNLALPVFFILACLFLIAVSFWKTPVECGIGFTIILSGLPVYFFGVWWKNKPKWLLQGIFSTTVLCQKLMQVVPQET

inhibition [12]: Dose-dependent effect
inhibition [13]: Dose-dependent effect
inhibition [14]: inactive
inhibition [15]: inactive
Activity [22]: inactive
SMILES: CC(C)CCN1CCN([C@@H](CNCc2ccccc2)CC2CCCCC2)C[C@@H]1CC(C)C
EC50 (L3.6pl [1]): 0.29 µM
Activity (L3.6pl [2]): 131 pmol/mg
Activity (L3.6pl [3]): 2690 pmol/mg
Activity (L3.6pl [4]): 36 pmol/mg
Activity (L3.6pl [5]): 485 pmol/mg
Activity (L3.6pl [6]): 18396 pmol/mg
Activity (L3.6pl [7]): 43243 pmol/mg
Activity (L3.6pl [8]): 15055 pmol/mg
Activity (L3.6pl [9]): 202092 pmol/mg
Activity (L3.6pl [10]): 50%
Activity (L3.6pl [11]): 83%
Ratio IC50 [16]: 2
Activity [17]: Active
Activity (CHO-K1 [18]): Active
Activity (CHO-K1 [19]): Active
Activity (L3.6pl [20]): 2.08 nmol/mg
Activity (L3.6pl [21]): Active
